{"data": "Measured values from different studies", "organism": "Staphylococcus aureus", "read-out": "microbial growth", "note": "Compare with care: the assays were run in different laboratories."}
{"SMILES": "CC(C)/N=C(\\N)c1ccc(NC(=O)c2ccc(C(=O)Nc3ccc(/C(N)=N/C(C)C)cc3)cc2)cc1", "MIC": "4 µg/mL"}
{"SMILES": "O=C1NC(=S)N/C1=C\\c1ccc(-c2ccc(N(c3ccccc3)c3ccccc3)cc2)cc1", "assay": "broth dilution", "test system": "ATCC6538", "MIC": "> 1000 µg/mL"}
{"SMILES": "Cc1ccc(C)n1-c1ccc(-c2n[nH]c(=S)[nH]2)cc1", "assay": "broth dilution", "test system": "ATCC11632", "setting": "18 h", "MIC": "4 µg/mL"}
{"SMILES": "CC(=O)NC[C@H]1CN(c2ccc(N3CCOCC3)c(F)c2)C(=O)O1", "assay": "broth dilution", "test system": "MRSA NRS382 USA100", "setting": "drug-resistant strain", "MIC": "2 µg/mL"}
{"SMILES": "CN[C@H](CC(C)C)C(=O)N[C@H]1C(=O)N[C@@H](CC(N)=O)C(=O)N[C@H]2C(=O)N[C@H]3C(=O)N[C@H](C(=O)N[C@H](C(=O)O)c4cc(O)cc(O)c4-c4cc3ccc4O)[C@H](O)c3ccc(c(Cl)c3)Oc3cc2cc(c3O[C@@H]2O[C@H](CO)[C@@H](O)[C@H](O)[C@H]2O[C@H]2C[C@](C)(N)[C@H](O)[C@H](C)O2)Oc2ccc(cc2Cl)[C@H]1O", "assay": "broth dilution", "test system": "CCARM3090", "MIC": "0.5 µg/mL"}
{"SMILES": "COc1c(C)c(OC(C)=O)c(C)c(OC(C)=O)c1C(=O)/C=C/c1ccccc1", "assay": "broth dilution", "test system": "ATCC25923", "MIC": "5000 µg/mL"}
{"SMILES": "C/C=C(\\C)c1cc(OC(=O)c2c(C)c(Cl)c(O)c(Cl)c2O)c(C)c(O)c1C(=O)O", "assay": "broth dilution", "test system": "745524", "MIC": "64 µg/mL"}
{"SMILES": "N=C(N)NN=Cc1ccc(OC/C=C\\COc2ccc(C=NNC(=N)N)cc2)cc1", "test system": "USA300", "setting": "16 h", "MIC": "≤ 3 µg/mL"}
{"SMILES": "CC1=NN(CNc2ccc(Cl)cc2)C(=O)C1=NNn1c(-c2ccccc2)nc2ccccc2c1=O", "assay": "broth dilution", "setting": "24 h", "MIC": "51.5 µM"}
{"SMILES": "CN[C@H](CC(C)C)C(=O)N[C@H]1C(=O)N[C@@H](CC(N)=O)C(=O)N[C@H]2C(=O)N[C@H]3C(=O)N[C@H](C(=O)N[C@H](C(=O)O)c4cc(O)cc(O)c4-c4cc3ccc4O)[C@H](O)c3ccc(c(Cl)c3)Oc3cc2cc(c3O[C@@H]2O[C@H](CO)[C@@H](O)[C@H](O)[C@H]2O[C@H]2C[C@](C)(N)[C@H](O)[C@H](C)O2)Oc2ccc(cc2Cl)[C@H]1O", "assay": "broth dilution", "test system": "ATCC43300 MRSA", "setting": "18 h", "MIC": "1 µg/mL"}
{"SMILES": "CN(C)c1ccc(-c2ccc3cc4c(c(O)c3c2)C(=O)C2=C(O)[C@]3(O)C(=O)C(C(N)=O)=C(O)[C@@H](N(C)C)[C@@H]3C[C@@H]2C4)cc1", "assay": "broth dilution", "test system": "ATCC29213", "MIC": "32 µg/mL"}
{"SMILES": "CCn1c(-c2nonc2N)nc2c(C#CC(C)(C)O)ncc(OC[C@H]3CCCNC3)c21", "test system": "NCTC8325", "MIC": "> 30 µM"}
{"SMILES": "Clc1ccc(-c2nc3ccccc3n2Cc2ccccc2)cc1", "assay": "broth dilution", "test system": "ATCC29213 MSSA", "MIC": "64 µg/mL"}
{"SMILES": "C#CCCC1(CCNC(=O)c2cc(Oc3ccc(NC(=O)Nc4ccc(Cl)c(C(F)(F)F)c4)cc3)ccn2)N=N1", "test system": "NCTC8325", "setting": "24 h", "MIC": "10 µM"}
{"SMILES": "Cc1ccc(NCc2ccc(Oc3ccccn3)cc2)cc1", "MIC": "1.8 µg/mL"}
{"SMILES": "C/C(=C\\c1ccc(C#N)cc1)C(=O)Nc1ccc(C(=O)N[C@@H](CC(N)=O)C(=O)Nc2ccc(C(=O)Nc3ccc(C(=O)Nc4ccc(C(=O)O)cc4)c(O)c3OCC(C)C)cc2)cc1", "test system": "ATCC29213", "MIC": "0.06 µg/mL"}
{"SMILES": "CCS(=O)(=O)c1cccc(-c2cc(C(=O)NC3CCN(C)CC3)c(C)c3[nH]c4ncc(C)cc4c23)c1", "test system": "NCTC8325", "MIC": "> 30 µM"}
{"SMILES": "C=C(C/C=C(\\C)CCC=C(C)C)CCC(C)(C)/C=C/CC/C(C)=C\\CO[C@H](COP(=O)(O)O[C@H]1O[C@H](C(N)=O)[C@@](C)(O)[C@H](OC(N)=O)[C@H]1O[C@@H]1O[C@H](CO[C@@H]2O[C@H](CO)[C@@H](O)[C@H](O)[C@H]2O)[C@@H](O[C@@H]2O[C@H](C)[C@@H](O[C@@H]3O[C@H](C(=O)NC4=C(O)CCC4=O)[C@H](O)[C@H](O)[C@H]3O)[C@H](O)[C@H]2NC(C)=O)[C@H](O)[C@H]1NC(C)=O)C(=O)O", "assay": "broth dilution", "setting": "18 h", "MIC": "< 0.75 µg/mL"}
{"SMILES": "CCOc1cc(-c2nc3ccccc3[nH]2)ccc1O", "assay": "broth dilution", "test system": "ATCC29213 MSSA", "MIC": "128 µg/mL"}
{"SMILES": "CC(C)Oc1c(NC(=O)c2ccc(NC(=O)[C@H](CC(N)=O)NC(=O)c3ccc(NC(=O)c4ccc([N+](=O)[O-])cc4)cc3)cc2)ccc(C(=O)Nc2ccc(C(=O)O)c(F)c2)c1O", "test system": "ATCC29213", "MIC": "2 µg/mL"}
{"SMILES": "CS(=O)(=O)CCNCc1ccc(-c2ccc3ncnc(Nc4ccc(OCc5cccc(F)c5)c(Cl)c4)c3c2)o1", "test system": "NCTC8325", "MIC": "> 30 µM"}
{"SMILES": "CC1CCN(CCCN2/C(=C/c3cc[n+](C)c4ccccc34)Sc3ccccc32)CC1.[I-]", "assay": "broth dilution", "test system": "ATCCBAA44", "MIC": "2 µg/mL"}
{"SMILES": "CNc1cccc2cc(C(=O)Nc3ccc(C(=O)O)cc3)c(=O)[nH]c12", "test system": "ATCC29213", "MIC": "16 µg/mL"}
{"SMILES": "COc1cccc(OC)c1C(=O)N[C@@H]1C(=O)N2[C@@H]1SC(C)(C)[C@@H]2C(=O)O", "test system": "147", "setting": "clinical isolate", "MIC": "6.25 µM"}
{"SMILES": "Cc1ccc2nc(-c3ccc(Cl)cc3)n(Cc3ccccc3Cl)c2c1", "assay": "broth dilution", "test system": "ATCC29213 MSSA", "MIC": "64 µg/mL"}
{"SMILES": "COc1cccc(NCc2ccc(Oc3ccccn3)cc2)c1", "MIC": "1.6 µg/mL"}
{"SMILES": "Fc1cccc(Cl)c1-c1nc2ccccc2[nH]1", "assay": "broth dilution", "test system": "ATCC29213 MSSA", "MIC": "64 µg/mL"}
{"SMILES": "CNC(=O)CN1CCC(Oc2cc3c(Nc4cccc(Cl)c4F)ncnc3cc2OC)CC1", "test system": "NCTC8325", "MIC": "> 30 µM"}
{"SMILES": "CC(=O)Nc1ccc(C(=O)Nc2ccc(C(=O)N[C@@H](CC(N)=O)C(=O)Nc3ccc(C(=O)Nc4ccc(C(=O)Nc5ccc(C(=O)O)cc5)c(O)c4OC(C)C)cc3)cc2)cc1", "test system": "ATCC29213", "MIC": "64 µg/mL"}
{"SMILES": "C[C@@H]1CCN(C(=O)CC#N)C[C@@H]1N(C)c1ncnc2[nH]ccc12", "test system": "NCTC8325", "MIC": "> 30 µM"}
{"SMILES": "O=C1NC(=S)S/C1=C\\c1c2ccccc2c(-c2ccc(N(c3ccccc3)c3ccccc3)cc2)c2ccccc12", "assay": "broth dilution", "test system": "ATCC25923", "MIC": "> 1000 µg/mL"}
{"SMILES": "CN(C)c1ccc(-c2nc3ncc(Cl)c(N4CCN(CC(=O)Nc5nccs5)CC4)c3[nH]2)cc1", "test system": "NCTC8325", "MIC": "> 30 µM"}
{"SMILES": "CCn1cc(C(=O)O)c(=O)c2cc(F)c(N3CCNCC3)cc21", "assay": "broth dilution", "test system": "ATCC6538", "MIC": "2 µM"}
{"SMILES": "O=C(Nc1ccc2c(c1)OC(F)(F)O2)c1ccc(Cl)c(C(F)(F)F)c1", "test system": "NCTC8325", "MIC": "3 µM"}
{"SMILES": "Cc1ccc2nc(-c3ccc4c(c3)OCO4)[nH]c2c1", "assay": "broth dilution", "test system": "ATCC29213 MSSA", "MIC": "256 µg/mL"}
{"SMILES": "CC1(C(=O)O)CCC(C(=O)Nc2ccc(Nc3ccccc3)cc2)C1(C)C (stereo not drawn)", "MIC": "> 128 µg/mL"}
{"SMILES": "C/C=C(\\C)c1cc(O)c(C)c(OC(=O)c2c(C)c(Cl)c(O)c(Cl)c2O)c1", "assay": "broth dilution", "test system": "ATCC29213", "MIC": "4 µg/mL"}
{"SMILES": "O=C(Nc1ccc(F)cc1)c1ccccc1O", "assay": "broth dilution", "test system": "ATCC29213", "MIC": "32 µg/mL"}
{"SMILES": "CSc1nc2nnnc(O)c2s1", "MIC": "> 128 µg/mL"}
{"SMILES": "Cc1cc(Cl)cc2sc(N(CCCn3ccnc3)C(=O)c3ccc[nH]3)nc12", "test system": "ATCC25923", "MIC": "1.3 µM"}
{"SMILES": "O=C(O)CN1C(=O)/C(=C/c2ccc(-c3ccc(N(c4ccccc4)c4ccccc4)cc3)cc2)NC1=S", "assay": "broth dilution", "test system": "ATCC43300", "MIC": "1.95 µg/mL"}
{"SMILES": "CC(C)Oc1c(NC(=O)c2ccc(NC(=O)[C@H](CC(N)=O)NC(=O)c3ccc(NC(=O)c4ccc(C5(C(F)(F)F)N=N5)cc4)cc3)cc2)ccc(C(=O)Nc2ccc(C(=O)O)cc2)c1O", "test system": "ATCC29213", "MIC": "> 64 µg/mL"}
